# Experimental data of several laboratories.
# Lines come from different studies, so protocols differ.
# Target: Serine/threonine-protein kinase PRP4 homolog (PRPF4B, Homo sapiens, UniProt Q13523)
SMILES,assay,setting,quantity,value
c1ccc(CNc2nc(N3CCOc4ccccc43)nc3c2CCCC3)cc1,"target engagement in cells, inhibitor, chemoproteomics",20 mM,inhibition,-6.7%
COc1ccc2c(O[C@@H]3C[C@H]4C(=O)N[C@]5(C(=O)O)CC5/C=C\CCCCC[C@H](NC(=O)OC5CCCC5)C(=O)N4C3)cc(-c3csc(NC(=O)C(C)C)n3)nc2c1C (some centres unmarked),"cell-free assay, competition with immobilised ligand",1 µM,remaining binding,93%
Cc1ccc(C(=O)NCc2ccsc2)cc1C#Cc1cn(C(C)C)c2ncnc(N)c12,"enzyme activity, inhibitor",1 µM,activity vs control,114%
CN1CC(Oc2cnc(C#N)cc2-c2ccn3nc(NC(=O)C4CC4)cc3c2)C1,"enzyme activity, inhibitor",1 µM,inhibition,3%
CCCCNc1ncc2c(-c3ccc(F)cc3)nn(C[C@H]3CC[C@H](N)CC3)c2n1,"target engagement in cells, inhibitor, chemoproteomics",20 mM,inhibition,-1.2%
Cc1ccc(C(=O)Nc2ccc(CN3CCN(C)CC3)c(C(F)(F)F)c2)cc1C#Cc1cnc2cccnn12,"enzyme activity, inhibitor",23.5 nM,remaining activity,91%
Nc1ncnc2occ(-c3ccc(NC(=O)Nc4cc(C(F)(F)F)ccc4F)cc3)c12,"cell-free assay, inhibitor",20 µM,remaining signal,100%
CC(=O)c1c(NS(C)(=O)=O)c2cc(-c3ccc(Cl)cc3)c(-c3ccc(Cl)cc3Cl)nc2n(C)c1=O,"cell-free assay, competition with immobilised ligand",1 µM,remaining binding,83%
